Assay outcomes as filed in PubChem BioAssay.
Rows were chosen to be rich in hits. Some 2.9% of all compounds tested hit in one or more screens of this group.
RanGTP-Imp inh: disruptors of Ran-importin-beta complex formation – biochemical, FRET, CFP-Ran, YFP-importin-beta, homogeneous, primary screen; cell-free CFP-Ran/YFP-importin-beta FRET ratio; inhibition, % (no concentration beside the values); hit rate 1.1% among 300,000; AID 2216;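 active means more than half of the replicate wells show a fall in the fluorescence ratio signal beyond about 16%, limit read from the data, passing the limit was not always enough; inconclusive means exactly half of the replicate wells pass the set limit; inactive means fewer than half of replicates pass the limit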;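 further: 0% = DMSO wells and 100% = Ran loaded with GDP instead of GTP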
Runt-CBFb FRET: inhibitors of human RUNX1 Runt domain binding to CBFb | Cerulean-Runt/Venus-CBFb FRET ratio 530/480, 1 h | inhibition, % at 20 µM | hit rate 0.46% among 220,000 | AID 1496;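 active means inhibition over about 50% at 20 µM in the single-dose screen, limit read from the data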;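 further: 0% = DMSO wells and 100% = excess unlabeled CBFb competitor control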
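Measured by: fluorescence energy transfer, 422 nm excitation, 530/480 nm emission; test system: Cerulean-tagged RUNX1 Runt domain (FRET donor) fusion protein; buffer or medium: Tris pH 7.5 buffer with BSA; compound: one dose, 20 µM compound, 1% DMSO; times: two 1 h room-temperature incubations shielded from light; benchmarks: unlabeled CBFb 5 µM, positive control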
AI-2 QS modul: modulators of Vibrio harveyi AI-2 quorum sensing system. Vibrio harveyi JMH597 AI-2 luminescence/OD600 ratio, 9 h; active compounds read low; strain lacks LuxN and CqsS sensors; 0 = neutral-control median. activity change, % at 7.5 µM. hit rate 0.4% among 300,000; in the data active means activity change below about -75%, passing the limit was not always enough; inconclusive means no clear call, values can overlap the other calls;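 further: luminescence divided by OD600 gain over 9 h not by final OD600 alone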
KLK7 zymogen act: activators of human kallikrein-7 zymogen; P49862; purified proKLK7, EDANS-DABCYL substrate fluorescence; 100% is mature enzyme control, 0% vehicle; activation, % at 7 µM; hit rate 0.9% among 370,000; AID 652039;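 active means activation above the mean of all tested compounds plus 3 SD, computed per campaign excluding outliers beyond control limits, cut at about 13% in these data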
Wee1 stabilizer: human Wee1 degradation inhibition, primary screen; HeLa Luc-Wee1K328M stability, luciferase luminescence; 100% = proteasome inhibitor MG132 effect; reporter increase, % at 5 µM; hit rate 1.2% among 220,000;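 active means activation above the mean of all tested compounds plus 3 SD, set per screening run, cut at about 8.8% in these data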;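 further: cells exposed to compound for 20 h before luminescence read; 0% = DMSO alone and 100% = MG132 at 30 µM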
Target sequence (P30291 whole entry K328M): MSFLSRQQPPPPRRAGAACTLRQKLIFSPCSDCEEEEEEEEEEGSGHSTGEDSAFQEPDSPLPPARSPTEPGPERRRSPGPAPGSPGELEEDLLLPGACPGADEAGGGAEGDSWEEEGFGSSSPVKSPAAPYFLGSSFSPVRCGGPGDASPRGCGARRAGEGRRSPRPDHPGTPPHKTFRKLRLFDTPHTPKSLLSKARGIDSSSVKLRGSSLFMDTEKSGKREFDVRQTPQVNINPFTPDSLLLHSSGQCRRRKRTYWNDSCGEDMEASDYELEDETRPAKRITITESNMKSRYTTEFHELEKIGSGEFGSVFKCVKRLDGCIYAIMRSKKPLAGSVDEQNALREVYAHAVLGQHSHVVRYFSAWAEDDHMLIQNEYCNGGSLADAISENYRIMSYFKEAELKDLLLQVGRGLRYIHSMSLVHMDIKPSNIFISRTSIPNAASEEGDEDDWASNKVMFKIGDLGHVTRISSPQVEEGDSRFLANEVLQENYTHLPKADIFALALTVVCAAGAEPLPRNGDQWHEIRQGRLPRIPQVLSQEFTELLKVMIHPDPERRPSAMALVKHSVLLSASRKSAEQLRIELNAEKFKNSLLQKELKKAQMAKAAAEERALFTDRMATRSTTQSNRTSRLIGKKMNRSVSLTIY
Runt-SMMHC FRET: blocks binding of human RUNX1 Runt domain to CBFb-SMMHC. Cerulean-Runt/Venus-CBFb-SMMHC FRET ratio 530/480, 1 h. inhibition, % at 20 µM. hit rate 0.74% among 220,000;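 active means mean inhibition across duplicate retests at 20 µM reaching about 50%, limit read from the data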;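 further: 0% = DMSO wells and 100% = wells with excess untagged CBFb-SMMHC; inhibitors lower the FRET ratio by blocking Runt binding to CBFb-SMMHC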
KLK7 act conf: confirmation of human kallikrein-7 zymogen activators. activation, % at 7 µM. purified proKLK7, EDANS-DABCYL substrate fluorescence; scaled: vehicle 0, mature enzyme 100. AID 686949. shares compounds with KLK7 zymogen act. hit rate 68% among 3,200;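 active means activation, as change over the incubation, above the mean of all tested compounds plus 3 SD, cut at about 13% in these data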
EDANS-DABCYL int: optically interferes with EDANS-DABCYL signal, flagging KLK7 hits; shares compounds with KLK7 zymogen act; EDANS-DABCYL substrate fluorescence interference, no enzyme, 4 h; solvent 0%, active enzyme control 100%; activation, % at 7 µM; hit rate 80% among 3,200; AID 686952;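 active means activation above the all-compound mean plus 3 SD, ignoring values outside control-based bounds, cut at about 4.8% in these data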;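 further: value is the 4 h activation minus the activation read at time zero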
K7 EDANS ctr: EDANS fluorescence interference in dose response, no enzyme; shares compounds with KLK7 zymogen act; EDANS-DABCYL peptide fluorescence interference; EC50, µM; hit rate 20% among 250;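 active means compounds that raise the fluorescence signal in this interference counterscreen, with EC50 at or below 10 µM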;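 further: intact quenched peptide substrate alone read at 355 nm excitation and 520 nm emission; signal is fluorescence gain from T0 to T4 after four hours at room temperature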
Starred values were filed as active, the others as inactive; ? = inconclusive; nt = no result given; ! = repeats disagree.

SMILES	RanGTP-Imp inh	Runt-CBFb FRET	AI-2 QS modul	KLK7 zymogen act	Wee1 stabilizer	Runt-SMMHC FRET	KLK7 act conf	EDANS-DABCYL int	others
CCOC(=O)NN1C(=O)c2ccccc2NC1c1ccc(N(C)C)cc1 (configuration not stated)	-3	-1	26	6	3	-6	nt	nt
CN(C)c1ccc2nc3ccc(=O)cc-3sc2c1	nt	nt	nt	54*	nt	nt	143*	133*
COc1ccc(CNS(=O)(=O)CC2NCCc3ccccc32)cc1 (configuration not stated)	nt	nt	nt	0	nt	nt	nt	nt
CN(C)c1cccc(NC(=O)c2cccc3c(-c4ccc(F)c(F)c4)coc23)c1	nt	nt	nt	-2	nt	nt	nt	nt
C=CCc1c(C)[nH]c2c(OC)cccc2c1=S	6	26	10	29*	0	32	13*	18*
N#CC1=C(N)Oc2cc(O)c(C=Nc3ccccc3)cc2C1c1ccccc1 (configuration not stated)	?	27	9	-32	-1	34	nt	nt
CCc1c(C)c2cc(Cl)c(O)c(CN3CCCC3)c2oc1=O	?	nt	12	37*	nt	nt	68*	69*
CN(CCC#N)S(=O)(=O)c1cc2c3c(c1)CCN3C(=O)CC2	2	nt	13	0	nt	nt	nt	nt
Cc1cccn2c(=O)c3cc(C#N)c(=NC(=O)c4ccccc4)n(Cc4ccco4)c3nc12	110*	nt	14	45*	nt	nt	27*	17*	K7 EDANS ctr=7.8*
COc1ccc(C2Nc3ccccc3C(=O)N2Cc2ccco2)cc1CN1C(=O)c2ccccc2C1=O (configuration not stated)	2	1	27	30*!	-1	-2	11	5.8*
O=C1/C(=C/c2cccc(F)c2)Oc2cc(O)ccc21	-38	nt	23	21*	nt	nt	56*	79*
OC[C@@H]1CN(CCN2CCOCC2)C[C@H](n2cnc3c(NC4CCCC4)ncnc32)O1	nt	nt	nt	0	nt	nt	nt	nt
Cc1ccc(C2=NN(CC(=O)O)C(=O)CC2)cc1	-2	nt	9	-1	nt	nt	nt	nt
COc1cc2c(cc1OC)C(C1(O)CCCCC1)NCC2 (configuration not stated)	6	-1	2	21*	0	1	14*	14*
COc1ccc2oc(=O)c(C(=O)N3CCN(C(=O)c4ccco4)CC3)cc2c1	5	nt	21	26*	nt	nt	27*	30*
COc1cc([N+](=O)[O-])ccc1NC(=O)CN1CCc2cc(OC)c(OC)cc2C1	-2	nt	12	25*	nt	nt	2	2
Cc1cc(C)c2c(N)c(C(=O)NN3CC(=O)N(c4cccc(Cl)c4)CC3=O)sc2n1	?	6	15	13*	2	9	5	-3
CC(=O)N(CN1C(=O)c2ccccc2C1=O)c1ccccc1	0	1	6	0	-2	4	nt	nt
CCc1c(C)c2ccc(OCC(=O)OC)cc2oc1=O	-4	-1	30	20*	-3	-4	22*	21*
CCc1ccc(/C=C2\Oc3c(ccc(O)c3CN3CCN(C)CC3)C2=O)cc1	?	-10	2	58*	7	81*	17*	37*
Cn1nc(N)c2ncc(-c3ccc(Cl)cc3)nc21	nt	nt	nt	1	nt	nt	nt	nt
